ChEMBL document CHEMBL1649231, “In vitro activities of panduratin A against clinical Staphylococcus strains” (2009)
≈ marks a conversion by molar mass, not a printed value.

Experiments:
Assay type in all cases: functional
[1] = system: Staphylococcus haemolyticus; assay: Bactericidal activity against methicillin-susceptible coagulase-negative Staphylococcus haemolyticus after 24 hrs by plate counting method
Outline: (§1)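 Clinical staphylococcal isolates from patient body fluids, blood, genital secretions, pus or sputum; species by conventional methods or Vitek. Twofold dilutions in Mueller-Hinton broth, inoculum 5 × 10^5 CFU/ml, 37°C aerobic 24 h (CLSI M7-A6 microdilution). About 100 μl from each well without visible growth spread on MHA; 37°C 24 h. MBC = lowest concentration giving no growth on agar.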

Staphylococcus aureus [2] = assay: Antimicrobial activity against methicillin-resistant Staphylococcus aureus assessed as intermediate resistant isolates after 24 hrs by broth microdilution method
Staphylococcus simulans [3] = assay: Antimicrobial activity against methicillin-resistant coagulase-negative Staphylococcus simulans assessed as susceptible isolates after 24 hrs by broth microdilution method
Staphylococcus simulans [4] = assay: Antimicrobial activity against methicillin-resistant coagulase-negative Staphylococcus simulans assessed as resistant isolates after 24 hrs by broth microdilution method
[5] = system: Staphylococcus epidermidis; assay: Antimicrobial activity against methicillin-resistant coagulase-negative Staphylococcus epidermidis after 24 hrs by broth microdilution method
Outline: (§2)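 Clinical isolates came from blood, body fluids, genital secretions, pus or sputum, identified conventionally or by Vitek. MICs were run by CLSI M7-A6 broth microdilution in Mueller-Hinton broth with 5 × 10^5 CFU/ml inoculum. Agents were twofold serially diluted, starting from 10% DMSO. Drug-free and uninoculated controls were included. Plates were incubated aerobically at 37°C for 24 h; MIC is the lowest concentration giving no visible growth.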

Staphylococcus hominis [6] = assay: Antimicrobial activity against methicillin-resistant coagulase-negative Staphylococcus hominis after 24 hrs by broth microdilution method; outline: as §2
Staphylococcus hominis [7] = assay: Antimicrobial activity against methicillin-resistant coagulase-negative Staphylococcus hominis assessed as susceptible isolates after 24 hrs by broth microdilution method
Staphylococcus aureus [8] = assay: Antimicrobial activity against methicillin-susceptible Staphylococcus aureus after 24 hrs by broth microdilution method; outline: as §2
Staphylococcus aureus [9] = assay: Antimicrobial activity against methicillin-susceptible Staphylococcus aureus assessed as susceptible isolates after 24 hrs by broth microdilution method
Staphylococcus simulans [10] = assay: Antimicrobial activity against methicillin-resistant coagulase-negative Staphylococcus simulans after 24 hrs by broth microdilution method; outline: as §2
Mammaliicoccus sciuri [11] = assay: Antimicrobial activity against methicillin-resistant coagulase-negative Staphylococcus sciuri assessed as susceptible isolates after 24 hrs by broth microdilution method
[12] = system: Staphylococcus haemolyticus; assay: Antimicrobial activity against methicillin-resistant coagulase-negative Staphylococcus haemolyticus assessed as susceptible isolates after 24 hrs by broth microdilution method
[13] = system: Staphylococcus haemolyticus; assay: Antimicrobial activity against methicillin-resistant coagulase-negative Staphylococcus haemolyticus assessed as resistant isolates after 24 hrs by broth microdilution method
Mammaliicoccus sciuri [14] = assay: Bactericidal activity against methicillin-resistant coagulase-negative Staphylococcus sciuri after 24 hrs by plate counting method; outline: as §1
Mammaliicoccus sciuri [15] = assay: Antimicrobial activity against methicillin-resistant coagulase-negative Staphylococcus sciuri assessed as intermediate resistant isolates after 24 hrs by broth microdilution method
Staphylococcus simulans [16] = assay: Antimicrobial activity against methicillin-susceptible coagulase-negative Staphylococcus simulans assessed as resistant isolates after 24 hrs by broth microdilution method
Staphylococcus simulans [17] = assay: Bactericidal activity against methicillin-susceptible coagulase-negative Staphylococcus simulans after 24 hrs by plate counting method; outline: as §1
Staphylococcus aureus [18] = assay: Antimicrobial activity against methicillin-resistant Staphylococcus aureus after 24 hrs by broth microdilution method; outline: as §2
Staphylococcus aureus [19] = assay: Antimicrobial activity against methicillin-resistant Staphylococcus aureus assessed as susceptible isolates after 24 hrs by broth microdilution method
Staphylococcus hominis [20] = assay: Antimicrobial activity against methicillin-susceptible coagulase-negative Staphylococcus hominis assessed as susceptible isolates after 24 hrs by broth microdilution method
Staphylococcus hominis [21] = assay: Antimicrobial activity against methicillin-resistant coagulase-negative Staphylococcus hominis assessed as intermediate resistant isolates after 24 hrs by broth microdilution method
[22] = Staphylococcus haemolyticus, 24 h

Row | Molecule | MBC50 [1] [mg/L] | Activity (Staphylococcus aureus [2]) [%] | Activity (Staphylococcus simulans [3]) [%] | Activity (Staphylococcus simulans [4]) [%] | MIC50 [5] [mg/L] | MIC90 [5] [mg/L] | MIC50 (Staphylococcus hominis [6]) [mg/L] | MIC90 (Staphylococcus hominis [6]) [mg/L] | Activity (Staphylococcus hominis [7]) [%] | MIC50 (Staphylococcus aureus [8]) [mg/L] | MIC90 (Staphylococcus aureus [8]) [mg/L] | Activity (Staphylococcus aureus [9]) [%] | MIC50 (Staphylococcus simulans [10]) [mg/L] | MIC90 (Staphylococcus simulans [10]) [mg/L] | Activity (Mammaliicoccus sciuri [11]) [%] | Activity [12] [%] | Activity [13] [%] | MBC50 (Mammaliicoccus sciuri [14]) [mg/L] | Activity (Mammaliicoccus sciuri [15]) [%] | Activity (Staphylococcus simulans [16]) [%] | also measured
1 | CC[C@H]1OC(=O)[C@H](C)[C@@H](O[C@H]2C[C@@](C)(OC)[C@@H](O)[C@H](C)O2)[C@H](C)[C@@H](O[C@@H]2O[C@H](C)C[C@H](N(C)C)[C@H]2O)[C@](C)(O)C[C@@H](C)C(=O)[C@H](C)[C@@H](O)[C@]1(C)O [ERYTHROMYCIN] | 2 (≈ 2.73 µM) | 0 | 15 | 74 | 16 (≈ 21.8 µM) | 32 (≈ 43.6 µM) | 16 (≈ 21.8 µM) | 32 (≈ 43.6 µM) | 11 | 0.5 (≈ 0.681 µM) | 32 (≈ 43.6 µM) | 56 | 16 (≈ 21.8 µM) | 32 (≈ 43.6 µM) | 15 | 11 | 74 | 32 (≈ 43.6 µM) | 15 | 27 | MBC [1, 22]: 1 mg/L (≈ 1.36 µM); MIC (Staphylococcus aureus [8]): 0.5 mg/L (≈ 0.681 µM); MBC (Mammaliicoccus sciuri [14]; Mammaliicoccus sciuri, 24 h): 1 mg/L (≈ 1.36 µM); MBC50 (Staphylococcus simulans [17]): 2 mg/L (≈ 2.73 µM); MBC (Staphylococcus simulans [17]; Staphylococcus simulans, 24 h): 1 mg/L (≈ 1.36 µM); MIC50 (Staphylococcus aureus [18]): 32 mg/L (≈ 43.6 µM); MIC90 (Staphylococcus aureus [18]): 64 mg/L (≈ 87.2 µM); Activity (Staphylococcus aureus [19]): 0%; Activity (Staphylococcus hominis [20]): 50%; Activity (Staphylococcus hominis [21]): 15%
2 | C[C@H]1COc2c(N3CCN(C)CC3)c(F)cc3c(=O)c(C(=O)O)cn1c23.C[C@H]1COc2c(N3CCN(C)CC3)c(F)cc3c(=O)c(C(=O)O)cn1c23.O [LEVOFLOXACIN] | 1 | 0 | 15 | 59 | 0.25 | 4 | 0.25 | 4 | 26 | 0.125 | 8 | 81 | 0.25 | 4 | 15 | 26 | 59 | 4 | 15 | 4 | MBC90 [1]: 4 mg/L; MBC [1, 22]: 0.5 mg/L; MIC [5]: 0.25 mg/L; MIC (Staphylococcus hominis [6]): 0.25 mg/L; MIC (Staphylococcus aureus [8]): 0.125 mg/L; MIC (Staphylococcus simulans [10]): 0.25 mg/L; MBC90 (Mammaliicoccus sciuri [14]): 16 mg/L; MBC (Mammaliicoccus sciuri [14]; Mammaliicoccus sciuri, 24 h): 0.5 mg/L; MBC50 (Staphylococcus simulans [17]): 1 mg/L; MBC90 (Staphylococcus simulans [17]): 4 mg/L; MBC (Staphylococcus simulans [17]; Staphylococcus simulans, 24 h): 0.5 mg/L; MIC50 (Staphylococcus aureus [18]): 8 mg/L; MIC90 (Staphylococcus aureus [18]): 128 mg/L; Activity (Staphylococcus aureus [19]): 18%; Activity (Staphylococcus hominis [20]): 96%; Activity (Staphylococcus hominis [21]): 15%
3 | CN(C)[C@@H]1C(O)=C(C(N)=O)C(=O)[C@@]2(O)C(O)=C3C(=O)c4c(O)cccc4[C@@](C)(O)[C@H]3C[C@@H]12 [TETRACYCLINE] | 8 (≈ 18 µM) | 0 | 7 | 75 | 1 (≈ 2.25 µM) | 64 (≈ 144 µM) | 1 (≈ 2.25 µM) | 64 (≈ 144 µM) | 18 | 4 (≈ 9 µM) | 8 (≈ 18 µM) | 70 | 1 (≈ 2.25 µM) | 64 (≈ 144 µM) | 7 | 18 | 75 | 4 (≈ 9 µM) | 7 | 4 | MBC90 [1]: 128 mg/L (≈ 288 µM); MBC [1, 22]: 1 mg/L (≈ 2.25 µM); MBC (Mammaliicoccus sciuri [14]; Mammaliicoccus sciuri, 24 h): 0.5 mg/L (≈ 1.13 µM); MBC50 (Staphylococcus simulans [17]): 8 mg/L (≈ 18 µM); MBC90 (Staphylococcus simulans [17]): 128 mg/L (≈ 288 µM); MBC (Staphylococcus simulans [17]; Staphylococcus simulans, 24 h): 1 mg/L (≈ 2.25 µM); MIC50 (Staphylococcus aureus [18]): 16 mg/L (≈ 36 µM); MIC90 (Staphylococcus aureus [18]): 32 mg/L (≈ 72 µM); Activity (Staphylococcus aureus [19]): 30%; Activity (Staphylococcus hominis [20]): 69%; Activity (Staphylococcus hominis [21]): 7%
4 | CN[C@H](CC(C)C)C(=O)N[C@H]1C(=O)N[C@@H](CC(N)=O)C(=O)N[C@H]2C(=O)N[C@H]3C(=O)N[C@H](C(=O)N[C@H](C(=O)O)c4cc(O)cc(O)c4-c4cc3ccc4O)[C@H](O)c3ccc(c(Cl)c3)Oc3cc2cc(c3O[C@@H]2O[C@H](CO)[C@@H](O)[C@H](O)[C@H]2O[C@H]2C[C@](C)(N)[C@H](O)[C@H](C)O2)Oc2ccc(cc2Cl)[C@H]1O [VANCOMYCIN] | 1 (≈ 0.69 µM) | 0 | 0 | 0 | 0.125 (≈ 0.0863 µM) | 2 (≈ 1.38 µM) | 0.125 (≈ 0.0863 µM) | 2 (≈ 1.38 µM) | 100 | 0.25 (≈ 0.173 µM) | 0.5 (≈ 0.345 µM) | 100 | 0.125 (≈ 0.0863 µM) | 2 (≈ 1.38 µM) | 0 | 100 | 0 | 2 (≈ 1.38 µM) | 0 | 12 | MBC90 [1]: 4 mg/L (≈ 2.76 µM); MBC [1, 22]: 0.125 mg/L (≈ 0.0863 µM); MIC [5]: 0.125 mg/L (≈ 0.0863 µM); MIC (Staphylococcus hominis [6]): 0.125 mg/L (≈ 0.0863 µM); MIC (Staphylococcus simulans [10]): 0.125 mg/L (≈ 0.0863 µM); MBC90 (Mammaliicoccus sciuri [14]): 4 mg/L (≈ 2.76 µM); MBC (Mammaliicoccus sciuri [14]; Mammaliicoccus sciuri, 24 h): 0.5 mg/L (≈ 0.345 µM); MBC50 (Staphylococcus simulans [17]): 1 mg/L (≈ 0.69 µM); MBC90 (Staphylococcus simulans [17]): 4 mg/L (≈ 2.76 µM); MBC (Staphylococcus simulans [17]; Staphylococcus simulans, 24 h): 0.125 mg/L (≈ 0.0863 µM); MIC50 (Staphylococcus aureus [18]): 0.5 mg/L (≈ 0.345 µM); MIC90 (Staphylococcus aureus [18]): 0.5 mg/L (≈ 0.345 µM); Activity (Staphylococcus aureus [19]): 100%; Activity (Staphylococcus hominis [20]): 100%; Activity (Staphylococcus hominis [21]): 0%
5 | GENTAMICIN | 1 | 22 | 7 | 48 | 8 | 64 | 8 | 64 | 45 | 4 | 64 | 52 | 8 | 64 | 7 | 45 | 48 | 8 | 7 | 27 | MBC [1]: 0.25 mg/L; MBC90 [1]: 64 mg/L; MBC (Mammaliicoccus sciuri [14]): 0.25 mg/L; MBC90 (Mammaliicoccus sciuri [14]): 128 mg/L; MBC (Staphylococcus simulans [17]): 0.25 mg/L; MBC50 (Staphylococcus simulans [17]): 1 mg/L; MBC90 (Staphylococcus simulans [17]): 64 mg/L; MIC50 (Staphylococcus aureus [18]): 32 mg/L; MIC90 (Staphylococcus aureus [18]): 64 mg/L; Activity (Staphylococcus aureus [19]): 15%; Activity (Staphylococcus hominis [20]): 73%; Activity (Staphylococcus hominis [21]): 7%
